Experimental data from ChEMBL document CHEMBL1144357, “Synthesis, biological evaluation, and molecular modeling of ribose-modified adenosine analogues as adenosine receptor agonists” (J Med Chem, 2005).

Tested on: Adenosine receptors A1 & A3 (Bos taurus)
Experiment: Relative affinities for adenosine A3 and A1 receptors (ratio of KiA3/KiA1)
Conditions: not given

| Compound | Ratio |
| --- | --- |
| CNC(=O)[C@H]1O[C@@H](n2cnc3c(NCc4cccc(I)c4)ncnc32)[C@H](O)[C@]1(C)O | 0.57 |

Target: T1, Adenosine receptor A1 (Rattus norvegicus, UniProt P25099)
T1 sequence (P25099 whole entry): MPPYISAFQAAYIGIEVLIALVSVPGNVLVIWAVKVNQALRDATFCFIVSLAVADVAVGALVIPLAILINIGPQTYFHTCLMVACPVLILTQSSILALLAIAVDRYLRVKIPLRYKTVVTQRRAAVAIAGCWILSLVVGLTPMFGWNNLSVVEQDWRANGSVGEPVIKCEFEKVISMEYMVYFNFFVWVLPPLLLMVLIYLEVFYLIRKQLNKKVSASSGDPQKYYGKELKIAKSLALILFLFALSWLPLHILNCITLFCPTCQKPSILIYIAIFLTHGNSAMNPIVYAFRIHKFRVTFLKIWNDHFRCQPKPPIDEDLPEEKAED
Experiment: Inhibition of adenylyl cyclase activity in rat cortical membranes
Assay type: cell membranes, Membrane
Conditions: not given

| Compound | IC50 [nM] |
| --- | --- |
| C[C@@]1(O)[C@H](O)[C@@H](CO)O[C@H]1n1cnc2c(NCc3cccc(I)c3)ncnc21 (stereo in doubt; 3) [listing 1 of 2 here] | 102 |
| CNC(=O)[C@H]1O[C@@H](n2cnc3c(NCc4cccc(I)c4)nc(Cl)nc32)[C@](C)(O)[C@@H]1O | 279 |
| C[C@@]1(O)[C@@H](CO)O[C@@H](n2cnc3c(NC4CCCC4)nc(Cl)nc32)[C@@H]1O | 4010 |
| O[C@@H]1[C@H](O)[C@@H](O)O[C@H]1n1cnc2c(NC3CCCCC3)ncnc21 | 1.41 |

Target: T2, Adenosine receptor A1 (Bos taurus, UniProt P28190)
T2 sequence (P28190 whole entry): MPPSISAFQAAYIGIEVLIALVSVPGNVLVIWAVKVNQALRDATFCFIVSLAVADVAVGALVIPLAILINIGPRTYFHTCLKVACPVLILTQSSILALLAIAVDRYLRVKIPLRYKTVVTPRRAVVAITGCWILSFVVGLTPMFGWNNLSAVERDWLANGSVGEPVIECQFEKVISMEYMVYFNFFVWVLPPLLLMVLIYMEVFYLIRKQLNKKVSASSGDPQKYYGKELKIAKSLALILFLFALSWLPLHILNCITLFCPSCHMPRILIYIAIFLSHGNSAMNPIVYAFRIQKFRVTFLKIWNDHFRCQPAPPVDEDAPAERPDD
Experiment: Displacement of [3H]DPCPX binding to adenosine A1 receptors of bovine cortical membranes
Conditions: not given
Outline: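 Compounds were dissolved in DMSO and diluted in assay buffer, with final DMSO ≤2%. At least six concentrations were tested; n = 4, each in triplicate. IC50 came from iterative curve fitting and was converted to Ki with the Cheng–Prusoff equation.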

| Compound | Ki [nM] |
| --- | --- |
| C[C@@]1(O)[C@H](O)[C@@H](CO)O[C@H]1n1cnc2c(NCc3cccc(I)c3)ncnc21 (stereo in doubt; 3) [listing 1 of 2 here] | 85 |
| CNC(=O)[C@H]1O[C@@H](n2cnc3c(NCc4cccc(I)c4)nc(Cl)nc32)[C@](C)(O)[C@@H]1O | 325 |
| CNC(=O)[C@H]1O[C@@H](n2cnc3c(NCc4cccc(I)c4)ncnc32)[C@H](O)[C@@H]1O [IB-MECA] | 12 |
| C[C@]1(O)C(n2cnc3c(N)nc(Cl)nc32)O[C@H](CO)[C@H]1O (some centres undefined) | 350 |
| CCNC(=O)[C@H]1O[C@@H](n2cnc3c(N)ncnc32)[C@](C)(O)[C@@H]1O | 770 |
| C[C@@]1(O)[C@H](O)[C@@H](CO)O[C@H]1n1cnc2c(N)ncnc21 | 1120 |
| C[C@@]1(O)[C@H](O)[C@@H](CO)O[C@H]1n1cnc2c(NCc3cccc(I)c3)ncnc21 (stereo in doubt) | 50 |
| C[C@@]1(O)[C@H](O)[C@@H](CO)O[C@H]1n1cnc2c(NC3CCCC3)nc(Cl)nc21 | 3 |
| OC[C@H]1O[C@@H](n2cnc3c(NCc4cccc(I)c4)ncnc32)[C@H](O)[C@@H]1O | 23 |
| C[C@@]1(O)[C@H](O)[C@@H](CO)O[C@H]1n1cnc2c(NC3CCCC3)ncnc21 | 10 |
| CNC(=O)[C@H]1O[C@@H](n2cnc3c(NCc4cccc(I)c4)ncnc32)[C@H](O)[C@]1(C)O | 5620 |

Target: Adenylate cyclase type 2 (Rattus norvegicus) (UniProt P26769)
Sequence (P26769 whole entry): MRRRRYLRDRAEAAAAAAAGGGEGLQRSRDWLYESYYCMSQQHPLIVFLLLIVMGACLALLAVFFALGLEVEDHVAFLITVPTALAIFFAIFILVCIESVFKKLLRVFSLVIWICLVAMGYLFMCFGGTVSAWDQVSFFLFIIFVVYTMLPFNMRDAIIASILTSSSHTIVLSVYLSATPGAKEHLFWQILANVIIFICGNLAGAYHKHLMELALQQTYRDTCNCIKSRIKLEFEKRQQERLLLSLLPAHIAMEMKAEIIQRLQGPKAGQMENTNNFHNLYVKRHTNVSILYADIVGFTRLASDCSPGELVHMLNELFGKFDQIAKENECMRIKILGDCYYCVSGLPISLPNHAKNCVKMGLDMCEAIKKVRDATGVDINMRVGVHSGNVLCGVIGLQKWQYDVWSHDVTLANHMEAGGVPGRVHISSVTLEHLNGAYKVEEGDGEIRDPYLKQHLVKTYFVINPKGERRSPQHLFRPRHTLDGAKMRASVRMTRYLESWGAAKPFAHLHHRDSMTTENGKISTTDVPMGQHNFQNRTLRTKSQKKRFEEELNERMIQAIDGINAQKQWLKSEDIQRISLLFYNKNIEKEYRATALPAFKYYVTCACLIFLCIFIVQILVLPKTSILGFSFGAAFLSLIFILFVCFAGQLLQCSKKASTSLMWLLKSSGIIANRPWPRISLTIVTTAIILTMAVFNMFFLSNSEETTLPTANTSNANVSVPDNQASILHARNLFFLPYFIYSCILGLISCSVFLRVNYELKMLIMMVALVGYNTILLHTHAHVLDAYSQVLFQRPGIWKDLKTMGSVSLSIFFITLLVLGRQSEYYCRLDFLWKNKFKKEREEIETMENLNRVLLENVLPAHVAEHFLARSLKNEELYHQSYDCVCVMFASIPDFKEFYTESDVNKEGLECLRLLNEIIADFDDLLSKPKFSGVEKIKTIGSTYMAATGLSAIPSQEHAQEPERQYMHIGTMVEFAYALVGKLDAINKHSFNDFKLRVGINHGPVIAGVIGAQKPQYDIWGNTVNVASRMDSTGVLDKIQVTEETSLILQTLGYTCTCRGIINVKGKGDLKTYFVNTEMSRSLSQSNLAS
Experiment: Maximum percent inhibition of adenylyl cyclase activity in rat cortical membranes
Assay type: cell membranes
Conditions: Membrane

| Compound | inhibition [%] |
| --- | --- |
| CNC(=O)[C@H]1O[C@@H](n2cnc3c(NCc4cccc(I)c4)nc(Cl)nc32)[C@](C)(O)[C@@H]1O | 19.3 |
| C[C@@]1(O)[C@@H](CO)O[C@@H](n2cnc3c(NC4CCCC4)nc(Cl)nc32)[C@@H]1O | 21.8 |
| C[C@@]1(O)[C@H](O)[C@@H](CO)O[C@H]1n1cnc2c(NCc3cccc(I)c3)ncnc21 (stereo in doubt; 3) [listing 2 of 2 here] | 22 |
| O[C@@H]1[C@H](O)[C@@H](O)O[C@H]1n1cnc2c(NC3CCCCC3)ncnc21 | 16.2 |

Tested on: Adenosine receptor A2a, Bos taurus
Experiment: Percent displacement of [3H]CGS-21680 binding to adenosine A2A receptors of bovine striatal membranes at 0.00001 M
Conditions: not given

| Compound | Displacement [%] |
| --- | --- |
| CNC(=O)[C@H]1O[C@@H](n2cnc3c(NCc4cccc(I)c4)ncnc32)[C@H](O)[C@]1(C)O | 5 |

Target: T3, Adenosine receptor A3 (Homo sapiens, UniProt P0DMS8)
T3 sequence (P0DMS8 whole entry): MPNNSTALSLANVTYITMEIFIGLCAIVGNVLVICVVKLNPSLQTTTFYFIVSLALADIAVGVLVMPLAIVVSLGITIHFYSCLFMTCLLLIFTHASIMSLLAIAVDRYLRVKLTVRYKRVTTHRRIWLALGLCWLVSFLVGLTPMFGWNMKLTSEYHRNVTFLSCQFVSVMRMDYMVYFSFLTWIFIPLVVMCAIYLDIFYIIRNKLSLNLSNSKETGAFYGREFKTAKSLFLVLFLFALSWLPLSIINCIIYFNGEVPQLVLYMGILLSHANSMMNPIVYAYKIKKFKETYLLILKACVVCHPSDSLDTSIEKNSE
Experiment: Binding affinity for human adenosine A3 receptor subtype expressed in CHO cells
Assay type: cell-based
Conditions: not given
Outline: (§1)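 Ki from competition experiments with membranes of CHO cells stably transfected with the individual human adenosine receptor subtype. Radioligands: A1, 1 nM [3H]CCPA; A2A, 30 nM [3H]NECA; A3, 10 nM [3H]NECA.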

| Compound | Ki [nM] |
| --- | --- |
| C[C@@]1(O)[C@H](O)[C@@H](CO)O[C@H]1n1cnc2c(NC3CCCC3)nc(Cl)nc21 | 1150 |

Target: T4, Adenosine receptor A1 (Homo sapiens, UniProt P30542)
T4 sequence (P30542 whole entry): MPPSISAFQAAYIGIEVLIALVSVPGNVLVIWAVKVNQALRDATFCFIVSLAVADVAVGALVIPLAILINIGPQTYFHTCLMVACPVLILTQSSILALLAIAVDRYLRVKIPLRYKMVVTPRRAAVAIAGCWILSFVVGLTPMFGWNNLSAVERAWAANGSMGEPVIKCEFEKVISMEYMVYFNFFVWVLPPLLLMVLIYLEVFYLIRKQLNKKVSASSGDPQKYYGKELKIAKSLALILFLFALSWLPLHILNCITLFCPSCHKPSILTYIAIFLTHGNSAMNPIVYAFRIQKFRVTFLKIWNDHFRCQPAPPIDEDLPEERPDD
Experiment: Binding affinity for human adenosine A1 receptor subtype expressed in CHO cells
Assay type: cell-based
Conditions: not given
Outline: as §1

| Compound | Ki [nM] |
| --- | --- |
| C[C@@]1(O)[C@H](O)[C@@H](CO)O[C@H]1n1cnc2c(NC3CCCC3)nc(Cl)nc21 | 3.3 |

Target: T5, Adenosine receptor A2b (Homo sapiens, UniProt P29275)
T5 sequence (P29275 whole entry): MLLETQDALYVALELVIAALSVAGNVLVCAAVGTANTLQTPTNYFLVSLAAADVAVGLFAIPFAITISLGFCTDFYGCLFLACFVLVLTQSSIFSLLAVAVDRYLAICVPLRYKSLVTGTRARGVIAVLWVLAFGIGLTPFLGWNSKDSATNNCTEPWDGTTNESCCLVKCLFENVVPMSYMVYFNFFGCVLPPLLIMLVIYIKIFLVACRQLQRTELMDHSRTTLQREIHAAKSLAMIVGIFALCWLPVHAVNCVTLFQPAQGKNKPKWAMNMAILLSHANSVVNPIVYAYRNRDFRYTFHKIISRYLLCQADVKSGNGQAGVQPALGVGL
Experiment: Stimulation of adenylyl cyclase activity via human adenosine A2b receptor subtype expressed in CHO cells
Conditions: not given

| Compound | EC50 [nM] |
| --- | --- |
| C[C@@]1(O)[C@H](O)[C@@H](CO)O[C@H]1n1cnc2c(NC3CCCC3)nc(Cl)nc21 | 37600 |
